UCH37 DUB inh = inhibitors of human UCH37 deubiquitinase, primary screen, biochemical, Ub-AMC cleavage, fluorescence; purified proteasome/UCH37; 0.33% of 330,000 active; Ubiquitin carboxyl-terminal hydrolase isozyme L5 (Homo sapiens), Q9Y5K5; inhibition, % (test concentration not listed);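 active means mean inhibition over replicate wells above about 20%, limit read from the data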;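 further: 0% = compound-free wells with enzyme and 100% = wells lacking proteasome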
Target sequence (Q9Y5K5 whole entry, looked up): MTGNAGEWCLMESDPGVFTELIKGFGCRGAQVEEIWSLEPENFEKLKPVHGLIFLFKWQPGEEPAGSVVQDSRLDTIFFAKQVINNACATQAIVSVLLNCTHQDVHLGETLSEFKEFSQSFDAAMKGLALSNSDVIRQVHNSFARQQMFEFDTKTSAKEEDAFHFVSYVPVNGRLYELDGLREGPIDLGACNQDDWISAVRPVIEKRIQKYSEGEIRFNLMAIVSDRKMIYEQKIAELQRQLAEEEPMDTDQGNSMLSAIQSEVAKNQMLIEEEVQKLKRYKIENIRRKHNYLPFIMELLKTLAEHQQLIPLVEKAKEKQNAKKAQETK
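system = Proteasome-associated human UCH37 deubiquitinase | amount = 0.15 nM proteasome as dispensed | medium = pH 7.4 Tris-HCl (50 mM) with ovalbumin, ATP-MgCl2, DTT | incubation = 30 min preincubation with enzyme, 25 min cleavage at room temperature | detection = AMC fluorescence 355/460 nm | read-out basis = percent inhibition | controls = no-proteasome and no-compound wells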
T cell modulator = modulators of CD8 T cell-vesicle binding, primary screen, mouse 2C CD8+ T cells, flow cytometry | 2C CD8+ T cell-vesicle binding; active compounds read low | response (vesicle binding), % at 7 µM | 0.068% of 330,000 active | AID 2052, 2009;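 active means response, share of CD8 T cells binding vesicles, and their 90th percentile fluorescence all below set limits, cut at about 80% in these data, passing the limit was not always enough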;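 further: values below 100% mean blocked vesicle binding to the CD8+ T cells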
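Assay system – 2C mouse CD8+ T cells · Also added – QL9-loaded Drosophila micro-vesicles · Timing – Cell–vesicle co-incubation 1.5 h at 37 °C, staining 20 min on ice · Signal – flow cytometry of vesicle-bound cells · Measure – percent CD8+ FL2 mean versus row control · Controls – Peptide-free naked vesicles (low) and QL9 vesicles with 0.7% DMSO vehicle (high)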
Rce1 inhib = yeast Rce1p protease inhibitors, primary screen, biochemical, fluorescence, cell-free homogeneous | CAAX prenyl protease 2 (Saccharomyces cerevisiae (strain ATCC 204508 / S288c)), Q03530 | AID 2563, 2010 | calls only | yeast membranes, quenched prenylated peptide cleavage fluorescence | 0.27% of 290,000 active;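 active means fall in fluorescence gain of 50% or more versus controls, with final raw signal at or below 3038400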;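 further: plate controls were neutral control wells for no effect and wells lacking membranes for full effect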
Target sequence (Q03530 whole entry, looked up): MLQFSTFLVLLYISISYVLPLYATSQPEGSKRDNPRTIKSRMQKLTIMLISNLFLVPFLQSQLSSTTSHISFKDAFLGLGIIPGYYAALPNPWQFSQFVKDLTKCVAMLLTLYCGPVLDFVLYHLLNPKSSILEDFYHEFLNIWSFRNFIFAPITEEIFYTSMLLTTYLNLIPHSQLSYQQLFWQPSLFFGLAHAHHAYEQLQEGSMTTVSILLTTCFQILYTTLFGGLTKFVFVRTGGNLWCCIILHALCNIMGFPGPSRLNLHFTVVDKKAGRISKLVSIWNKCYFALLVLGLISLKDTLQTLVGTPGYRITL
MEKK2mut PB1 HTS = MEK5 binding signal on mutant MEKK2 PB1, primary screen, biochemical, multiplex bead flow cytometry, Alexa488-MEK5 | Alexa488-MEK5 binding to MEKK2 mutant | 0.35% of 290,000 active | percent response, % at 10 µM; in the data active means percent response above about 24%, passing the limit was not always enough
MEKK2wt PB1 HTS = modulators of MEK5 binding to wildtype MEKK2, primary screen, biochemical, multiplex bead flow cytometry, Alexa488-MEK5. Mitogen-activated protein kinase kinase kinase 2 (Homo sapiens), Q9Y2U5. Alexa488-MEK5 binding to MEKK2 WT; actives lie on both sides. AID 1531, 2009. 1.1% of 290,000 active. binding response (% of control), % at 10 µM; in the data active means binding response below about 67% or above about 130%
MEKK3 PB1 HTS = modulators of MEKK3-MEK5 PB1 binding, primary screen, biochemical, wildtype MEKK3, multiplex bead flow cytometry, Alexa488-MEK5 | binding response (% of control), % at 10 µM | AID 1529, 2009 | 1.4% of 290,000 active | Mitogen-activated protein kinase kinase kinase 3 (Homo sapiens), Q99759 | bead-based flow cytometry, Alexa488-MEK5 binding to MEKK3; actives lie on both sides; 0 = blocked by unlabeled MEK5, 100 = vehicle;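 active means binding response more than 3 SD above or below the average of its plate-row segment, actives on both sides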;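 further: Alexa488 bead fluorescence after subtracting the streptavidin-only scavenger bead signal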
MEKK2wt confirm = modulators of MEK5 binding to wildtype MEKK2, confirmation, biochemical, single concentration, multiplex bead flow cytometry; AID 1892, 2009; shares compounds with MEKK3 PB1 HTS; 2.4% of 5,900 active; binding response (% of control), % at 10 µM; Alexa488-MEK5 binding to MEKK2 WT; actives lie on both sides; in the data active means binding response below about 16% or above about 210%; inactive means in between
MEKK2mut-MEK5 = mutant MEKK2 PB1-MEK5 binding signal retest – biochemical, single concentration, multiplex bead flow cytometry, confirmation | shares compounds with MEKK3 PB1 HTS | Alexa488-MEK5 binding to MEKK2 mutant | percent response, % at 10 µM | 2% of 5,900 active | AID 1893, 2009; in the data active means percent response mostly above about 71%, no sharp cut-off; inactive means mostly below about 38%;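 further: higher means compound restores mutant binding toward wildtype level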
MEKK3-MEK5 inh = MEKK3 wild-type PB1 binding to MEK5, inhibitors, confirmation, biochemical, bead multiplex flow cytometry, single concentration, wildtype; binding response (% of control), % at 10 µM; Alexa488-MEK5 binding to MEKK3; active compounds read low; shares compounds with MEKK3 PB1 HTS; AID 1894, 2009; 1.8% of 5,900 active;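 active means binding response below 72% of control, or above a set upper limit, though filed actives all read lower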;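 further: 100% = DMSO only wells and 0% = binding blocked by excess unlabeled MEK5; lower values mean stronger disruption of MEK5 binding to MEKK3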
* hit, by the source's call; [ ] = dose if it differs, or a comment. Most compounds without a hit are left out; they make up all but 2.5% or so of the library.

What do the screens show for `Cc1cnc(C(=O)Nc2cccc(-c3nnc4n3CCCCC4)c2)cn1`?
UCH37 DUB inh: 3; T cell modulator: 212; Rce1 inhib: inactive; MEKK2mut PB1 HTS: 2; MEKK2wt PB1 HTS: 102; MEKK3 PB1 HTS: 101

How did COc1ccc(C(=O)NN=C2SCC(=O)N2Cc2ccc3c(c2)OCO3)c(OC)c1 do in these assays?
UCH37 DUB inh: 2

What do the screens show for `CC(CCS(=O)(=O)c1ccccc1)=NO`?
UCH37 DUB inh: 3

How did O=C(NCCN1CCCCC1)c1ccco1 do in these assays?
UCH37 DUB inh: 3; T cell modulator: 340; Rce1 inhib: inactive; MEKK2mut PB1 HTS: 5; MEKK2wt PB1 HTS: 116; MEKK3 PB1 HTS: 129*; MEKK2wt confirm: 101; MEKK2mut-MEK5: 0; MEKK3-MEK5 inh: 100

Results for Cc1ccc(NC(=O)C2C3CCC(O3)C2C(=O)O)cc1Cl (stereo not given) ?
UCH37 DUB inh: -3; T cell modulator: 426; Rce1 inhib: inactive; MEKK2mut PB1 HTS: -61; MEKK2wt PB1 HTS: 3.0*[inhibitor]; MEKK3 PB1 HTS: 2.0*[inhibitor]; MEKK2wt confirm: 100; MEKK2mut-MEK5: -5; MEKK3-MEK5 inh: 99

How did O=C([C@@H]1CC=C[C@@H]2CCN(C3CC3)C(=O)[C@@H]21)N1CCN(c2ccccc2)CC1 do in these assays?
UCH37 DUB inh: 1; T cell modulator: 202; Rce1 inhib: inactive; MEKK2mut PB1 HTS: -3; MEKK2wt PB1 HTS: 91; MEKK3 PB1 HTS: 80*[inhibitor]; MEKK2wt confirm: 103; MEKK2mut-MEK5: 16; MEKK3-MEK5 inh: 103

How did CCOc1cccc(OCCOCCOc2ccccc2C(C)=O)c1 do in these assays?
UCH37 DUB inh: -1; T cell modulator: 206; Rce1 inhib: inactive; MEKK2mut PB1 HTS: 2; MEKK2wt PB1 HTS: 111; MEKK3 PB1 HTS: 193*; MEKK2wt confirm: 95; MEKK2mut-MEK5: 4; MEKK3-MEK5 inh: 100

How did Cc1ccccc1NC(=O)CCN1C(=O)c2ccccc2C1=O do in these assays?
UCH37 DUB inh: 2; T cell modulator: 354; Rce1 inhib: inactive; MEKK2mut PB1 HTS: 2; MEKK2wt PB1 HTS: 103; MEKK3 PB1 HTS: 103

What do the screens show for `C[C@@H]1CCC(=O)N(CC[C@H](N=[N+]=[N-])c2ccccc2)CC1`?
UCH37 DUB inh: 2; T cell modulator: inactive; Rce1 inhib: inactive; MEKK2mut PB1 HTS: -3; MEKK2wt PB1 HTS: 106; MEKK3 PB1 HTS: 103

How did CN1CCN(S(=O)(=O)c2ccc(NC(=O)c3ccc(Br)o3)cc2)CC1 do in these assays?
UCH37 DUB inh: 4; T cell modulator: 353; Rce1 inhib: inactive; MEKK2mut PB1 HTS: -9; MEKK2wt PB1 HTS: 51; MEKK3 PB1 HTS: 41*[inhibitor]; MEKK2wt confirm: 111; MEKK2mut-MEK5: 10; MEKK3-MEK5 inh: 110

What do the screens show for `Cc1[nH]c2ccccc2c1C=NNC(=O)c1ccccc1`?
UCH37 DUB inh: 10

How did Cc1cc(N2CCCCC2)nc(SCc2ccc(C#N)cc2)n1 do in these assays?
UCH37 DUB inh: 2; T cell modulator: 138; Rce1 inhib: inactive; MEKK2mut PB1 HTS: 4; MEKK2wt PB1 HTS: 115; MEKK3 PB1 HTS: 122*; MEKK2wt confirm: 85; MEKK2mut-MEK5: 0; MEKK3-MEK5 inh: 91

What do the screens show for `Cc1ccccc1OCCCC(=O)Nc1ccc(Br)cc1`?
UCH37 DUB inh: 5; T cell modulator: 299; Rce1 inhib: inactive; MEKK2mut PB1 HTS: -21; MEKK2wt PB1 HTS: 0.0*[inhibitor]; MEKK3 PB1 HTS: 0.0*[inhibitor]; MEKK2wt confirm: 112; MEKK2mut-MEK5: 8; MEKK3-MEK5 inh: 109

Results for CCCCCN=C(N)NN=Cc1c[nH]c2ccc(OC)cc12 ?
UCH37 DUB inh: 2

Results for CCC(Sc1nc2sc(C(=O)OC)c(C)c2c(=O)n1N)C(=O)N(CC)CC (stereo not given) ?
UCH37 DUB inh: -42; T cell modulator: 424; Rce1 inhib: inactive; MEKK2mut PB1 HTS: -2; MEKK2wt PB1 HTS: 99; MEKK3 PB1 HTS: 96

How did Cc1ccc(Oc2nc(-c3ccccc3)ncc2S(C)(=O)=O)cc1 do in these assays?
UCH37 DUB inh: -4; T cell modulator: 260; Rce1 inhib: inactive; MEKK2mut PB1 HTS: -62; MEKK2wt PB1 HTS: 1.0*[inhibitor]; MEKK3 PB1 HTS: 1.0*[inhibitor]; MEKK2wt confirm: 102; MEKK2mut-MEK5: 3; MEKK3-MEK5 inh: 104

How did Cc1ccc(Cl)cc1NC(=S)N(CCCN1CCN(C)CC1)Cc1cccs1 do in these assays?
UCH37 DUB inh: 9; T cell modulator: 151; Rce1 inhib: inactive; MEKK2mut PB1 HTS: 4; MEKK2wt PB1 HTS: 109; MEKK3 PB1 HTS: 105

What do the screens show for `Cc1cc(Sc2nc(N(C)C)nc(N(C)C)n2)nc(Cl)n1`?
UCH37 DUB inh: 1; T cell modulator: 263; Rce1 inhib: inactive; MEKK2mut PB1 HTS: 5; MEKK2wt PB1 HTS: 121; MEKK3 PB1 HTS: 137*; MEKK2wt confirm: 107; MEKK2mut-MEK5: 1; MEKK3-MEK5 inh: 103

How did O=S(=O)(N=C(c1ccccc1)N1CCOCC1)c1ccc(F)cc1 do in these assays?
UCH37 DUB inh: 3

What do the screens show for `CCc1ccc(OCC(O)CN2CCC(CN3C(=O)c4cccc5cccc(c45)C3=O)CC2)cc1` (stereo not given)?
UCH37 DUB inh: -45; T cell modulator: 808; Rce1 inhib: inactive; MEKK2mut PB1 HTS: 1; MEKK2wt PB1 HTS: 148*; MEKK3 PB1 HTS: 118; MEKK2wt confirm: 199; MEKK2mut-MEK5: 43; MEKK3-MEK5 inh: 108

How did Cc1ccc(Nc2ccc(C(=O)O)cc2N)cc1 do in these assays?
UCH37 DUB inh: -7; T cell modulator: 57; Rce1 inhib: inconclusive; MEKK2mut PB1 HTS: -3; MEKK2wt PB1 HTS: 91; MEKK3 PB1 HTS: 88

Assay outcomes: PubChem BioAssay, several laboratories
